ChEMBL document CHEMBL1165857, “Novel 3-alkanoyl/aroyl/heteroaroyl-2H-chromene-2-thiones: synthesis and evaluation of their antioxidant activities” (Eur J Med Chem, 2010)
Values after ≈ are worked out from the molar mass of the structure shown.

Key:
[1] = Antioxidant activity assessed as inhibition of glutathione-induced curcumin depletion at 10 ug/ml; format: functional
How it was run: (§1)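 Reaction solution: 20 μM curcumin and 15 mM GSH in 60% methanol, with sample at 10 μg/mL. Control had no sample. Solutions were γ-irradiated to generate GS• radicals; doses up to 250 Gy, with PI reported at 100 Gy. Curcumin depletion followed by absorbance at 425 nm against a blank. Protective index (%) derived from depletion with versus without sample.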

[2] = test system: Radical scavenging activity; assay: Antioxidant activity assessed as DPPH radical scavenging activity; format: functional
How it was run: (§2)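 DPPH (100 μM) in absolute methanol, compounds at 0–1000 μg/mL, in triplicate. After 30 min in the dark at room temperature, absorbance read at 515 nm against a blank. Percent decoloration taken relative to a methanol-treated control with DPPH and no sample; IC50 calculated in μg/mL.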

[3] = DPPH radical scavenging activity assessed as ascorbic acid equivalent antioxidant capacity; format: functional
How it was run: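 DPPH IC50 determined as above (100 μM DPPH in methanol, 30 min dark, room temperature, 515 nm). AEAC in mg ascorbic acid/g sample calculated as IC50(ascorbate)/IC50(sample) × 1000.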

[4] = Protective index against GS radical-induced curcumin depletion at 10 ug/ml irradiated at 100 Gy; how it was run: as §1
[5] = test system: Radical scavenging activity; assay: Antioxidant activity assessed as DPPH radical scavenging activity at 250 ug/ml; format: functional; how it was run: as §2

Question: For `COc1cccc2cc(C(=O)c3cccs3)c(=S)oc12`, which INH [1] is on record?
Answer: Its INH is 2.41 µM.

Question: What about the IC50 [2] of the same molecule?
Answer: The IC50 was 31.2 mg/L (≈ 103 µM).

Question: And the Activity [3]?
Answer: The Activity was 121 mg/g.

Question: And the PI [4]?
Answer: The PI was 56.9%.

Question: For `COc1ccc(C(=O)c2cc3cc(Br)ccc3oc2=S)cc1`, which IC50 [2] is on record?
Answer: The IC50 was 1112.83 mg/L (≈ 2970 µM).

Question: Which results are given for `COc1ccc(C(=O)c2cc3ccccc3oc2=S)cc1`?
Answer: IC50 [2]: 1579.25 mg/L (≈ 5330 µM); Activity [5]: 6.41%

Question: Which IC50 [2] does the source give for `COc1cccc2cc(C(=O)c3ccc(Cl)cc3)c(=S)oc12` here?
Answer: Its IC50 is 95.57 mg/L (≈ 289 µM).

Question: What about the Activity [3] of the same molecule?
Answer: The Activity was 40 mg/g.

Question: And the PI [4]?
Answer: The PI was 25.2%.

Question: With `COc1cccc2cc(C(=O)c3ccccc3)c(=S)oc12` as the molecule, how does the IC50 [2] read?
Answer: Its IC50 is 98.72 mg/L (≈ 333 µM).

Question: And the Activity [3]?
Answer: Its Activity is 38.7 mg/g.

Question: And the PI [4]?
Answer: The PI was 10.9%.

Question: Which IC50 [2] does the source give for `O=C(c1ccc(Cl)cc1)c1cc2ccccc2oc1=S` here?
Answer: The IC50 was 537.58 mg/L (≈ 1790 µM).

Question: For `COc1ccc(C(=O)c2cc3cccc(OC)c3oc2=S)cc1`, which IC50 [2] is on record?
Answer: Its IC50 is 603.43 mg/L (≈ 1850 µM).

Question: For `O=C(c1ccc(Cl)cc1)c1cc2cc(Br)ccc2oc1=S`, which IC50 [2] is on record?
Answer: Its IC50 is 850.41 mg/L (≈ 2240 µM).

Question: With `COc1cccc2cc(C(C)=O)c(=S)oc12` as the molecule, how does the IC50 [2] read?
Answer: The IC50 was 358.67 mg/L (≈ 1530 µM).

Question: Which results are given for `COc1cccc2cc(C(=O)c3ccc(C)cc3)c(=S)oc12`?
Answer: IC50 [2]: 233.71 mg/L (≈ 753 µM); Activity [3]: 16.4 mg/g; PI [4]: 3.65%

Question: Which INH [1] does the source give for `CC(=O)c1cc2ccccc2oc1=S` here?
Answer: The INH was 3.27 µM.

Question: What about the IC50 [2] of the same molecule?
Answer: The IC50 was 35.01 mg/L (≈ 171 µM).

Question: And the Activity [3]?
Answer: Its Activity is 111 mg/g.

Question: What about the PI [4] of the same molecule?
Answer: The PI was 45.8%.

Question: Which IC50 [2] does the source give for `Cc1ccc(C(=O)c2cc3ccccc3oc2=S)cc1` here?
Answer: Its IC50 is 551.57 mg/L (≈ 1970 µM).
